Assay results as given in the M2OR odorant receptor database.

Columns and labels:
Settings in all cases: stereoisomer not certain
[1] = test system: O51V1 L36F N51T G96W
Method in brief: (§1)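 Assay methods differ from source to source, frequently being transient luciferase assays in mammalian cell lines. For each receptor–molecule pair, the label responsive (active) applies when the original authors judged the measured signal statistically different from baseline, and non-responsive (inactive) applies otherwise.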

[2] = test system: O52A1
O52A1, sequence (as listed by the source): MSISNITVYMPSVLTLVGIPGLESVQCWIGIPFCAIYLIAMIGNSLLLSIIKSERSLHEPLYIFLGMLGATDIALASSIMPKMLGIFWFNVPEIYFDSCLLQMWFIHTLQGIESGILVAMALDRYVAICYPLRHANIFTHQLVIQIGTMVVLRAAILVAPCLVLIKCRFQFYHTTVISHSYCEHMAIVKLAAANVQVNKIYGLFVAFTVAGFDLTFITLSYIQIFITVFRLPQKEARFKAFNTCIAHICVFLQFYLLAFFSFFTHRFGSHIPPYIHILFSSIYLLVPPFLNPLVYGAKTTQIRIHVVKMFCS
Method in brief: as §1

[3] = test system: O52B6 V288I
O52B6 V288I, sequence (as listed by the source, stated change not applied): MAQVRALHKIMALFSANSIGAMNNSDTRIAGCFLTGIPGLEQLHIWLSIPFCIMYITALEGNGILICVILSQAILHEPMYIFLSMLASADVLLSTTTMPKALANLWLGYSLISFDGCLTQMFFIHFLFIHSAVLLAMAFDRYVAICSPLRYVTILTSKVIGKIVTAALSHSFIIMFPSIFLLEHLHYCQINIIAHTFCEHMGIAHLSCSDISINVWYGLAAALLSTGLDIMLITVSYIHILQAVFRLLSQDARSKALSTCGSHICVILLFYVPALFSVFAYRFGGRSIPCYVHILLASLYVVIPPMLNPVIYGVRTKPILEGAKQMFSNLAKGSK
Method in brief: as §1

[4] = test system: O52E2 R264C
O52E2 R264C, sequence (as listed by the source, stated change not applied): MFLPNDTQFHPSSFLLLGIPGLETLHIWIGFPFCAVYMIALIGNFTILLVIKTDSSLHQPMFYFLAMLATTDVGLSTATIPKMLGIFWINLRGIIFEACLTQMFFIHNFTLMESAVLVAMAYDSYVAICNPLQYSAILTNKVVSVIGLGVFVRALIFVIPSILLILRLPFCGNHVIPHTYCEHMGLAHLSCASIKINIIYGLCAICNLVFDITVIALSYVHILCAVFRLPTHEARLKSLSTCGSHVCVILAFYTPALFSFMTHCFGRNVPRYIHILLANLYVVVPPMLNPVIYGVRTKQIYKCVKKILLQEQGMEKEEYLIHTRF
Method in brief: as §1

[5] = test system: O52E4
O52E4, sequence (as listed by the source): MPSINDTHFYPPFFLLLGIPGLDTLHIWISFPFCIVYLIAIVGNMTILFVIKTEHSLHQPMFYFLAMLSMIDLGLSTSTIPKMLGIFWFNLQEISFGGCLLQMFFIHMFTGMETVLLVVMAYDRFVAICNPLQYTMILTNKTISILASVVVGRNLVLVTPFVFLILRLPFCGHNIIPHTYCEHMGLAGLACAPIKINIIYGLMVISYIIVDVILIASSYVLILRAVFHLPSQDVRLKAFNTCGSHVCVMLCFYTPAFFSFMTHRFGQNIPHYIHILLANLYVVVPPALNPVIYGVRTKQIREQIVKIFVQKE
Method in brief: as §1

[6] = test system: O52E5
O52E5, sequence (as listed by the source): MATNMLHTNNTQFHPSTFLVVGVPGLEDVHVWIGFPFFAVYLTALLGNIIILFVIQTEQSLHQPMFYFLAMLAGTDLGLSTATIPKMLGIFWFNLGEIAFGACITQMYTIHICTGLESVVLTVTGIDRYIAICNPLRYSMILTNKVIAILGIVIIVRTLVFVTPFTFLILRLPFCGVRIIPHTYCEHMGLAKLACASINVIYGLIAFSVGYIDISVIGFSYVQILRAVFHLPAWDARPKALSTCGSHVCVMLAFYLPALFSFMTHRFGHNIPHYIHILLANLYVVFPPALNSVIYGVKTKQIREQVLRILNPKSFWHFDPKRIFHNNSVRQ
Method in brief: as §1

[7] = test system: O52E8
O52E8, sequence (as listed by the source): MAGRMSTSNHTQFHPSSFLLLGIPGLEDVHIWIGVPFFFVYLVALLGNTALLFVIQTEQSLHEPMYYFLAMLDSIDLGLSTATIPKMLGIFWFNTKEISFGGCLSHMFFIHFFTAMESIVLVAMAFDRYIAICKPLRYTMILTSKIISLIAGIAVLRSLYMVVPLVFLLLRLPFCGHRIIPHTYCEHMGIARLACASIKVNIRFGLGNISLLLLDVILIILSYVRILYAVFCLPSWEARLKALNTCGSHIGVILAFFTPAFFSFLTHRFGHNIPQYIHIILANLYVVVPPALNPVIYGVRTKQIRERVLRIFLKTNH
Method in brief: as §1

[8] = test system: O52H1 A89T H130R C242R
Method in brief: as §1

[9] = test system: O52H1 H130R C242R
Method in brief: as §1

[10] = test system: O52H1
O52H1, sequence (as listed by the source): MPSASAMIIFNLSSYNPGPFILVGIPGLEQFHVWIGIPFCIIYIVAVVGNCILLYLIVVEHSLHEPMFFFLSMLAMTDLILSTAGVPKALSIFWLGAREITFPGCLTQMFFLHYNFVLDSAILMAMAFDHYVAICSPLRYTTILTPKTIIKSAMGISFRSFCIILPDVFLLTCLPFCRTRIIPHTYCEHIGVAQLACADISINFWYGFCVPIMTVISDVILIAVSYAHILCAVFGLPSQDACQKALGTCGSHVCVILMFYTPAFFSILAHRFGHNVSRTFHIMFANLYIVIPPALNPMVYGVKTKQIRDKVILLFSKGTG
Method in brief: as §1

Measured: odorant receptor agonist call

C=CCOC(=O)Cc1ccccc1
inactive: all assays above

Cc1c([N+](=O)[O-])c(C)c([N+](=O)[O-])c(C(C)(C)C)c1[N+](=O)[O-]
inactive: [7] | [10]
